# Activity calls are given as the source filed them. The rule behind the calls is not given here.
# Columns and labels:
# Thoracic aorta [1] = test: Vasorelaxing effect in endothelium-denuded Wistar rat thoracic aorta ring assessed as reduction in KCl-induced contractile tone at 1 mM relative to KCl; assay type: functional
# Thoracic aorta [2] = test: Vasorelaxing effect in endothelium-denuded Wistar rat thoracic aorta ring assessed as reduction in KCl-induced contractile tone; assay type: functional, tissue-based
# [3] = Drug metabolism in HSMC assessed as H2S release at 300 uM by WSP1 dye based spectrofluorometric method; assay type: ADME, cell-based; details: human
# Method in brief: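 HASMCs seeded at 30000/well on gelatine-coated culture slides; after 24 h, loaded with 100 µM WSP-1 for 30 min. Dye solution replaced by compound in HEPES-buffered saline, pH 7.4, without added thiols. H2S-evoked fluorescence (λ 465–515 nm) was read by spectrofluorometer over 1 h and expressed as fluorescence index.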
# [4] = Drug metabolism in HSMC assessed as H2S release at 300 uM by WSP1/propidium iodide staining based fluorescence microscopic method; assay type: ADME, cell-based; details: human
# Method in brief: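 HASMCs on gelatine-coated culture slides were loaded with 100 µM WSP-1 for 30 min, then incubated with compound in HEPES-buffered saline for 1 h. Cells were washed, fixed in Bouin solution for 10 min, washed twice and counterstained with propidium iodide for nuclei. Green WSP-1 fluorescence was examined by fluorescence microscopy.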
# Rattus norvegicus = test: Antihypertensive activity in Wistar rat model of L-NAME-induced hypertension assessed as decrease in basal systolic blood pressure at 133 umol/kg, ip measured at 5 mins interval for 30 mins relative to control; assay type: functional; design: scale not given: the % may be the effect or the level left
# Method in brief: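 Male 12-week-old normotensive Wistar rats (250 g), anaesthetized with sodium thiopental 60 mg/Kg. Tails warmed under an IR lamp for 15 min, and systolic pressure read by tail-cuff. Baseline taken, then L-NAME 100 mg/Kg i.p. given and pressure monitored 20 min. Test agent given i.p. in DMSO vehicle (0.33 ml/Kg). Read-outs taken every 5 min over 30 min and averaged, as % of the L-NAME-raised Psys. 6 rats/group.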
# Heart = test: Protection against angiotensin2-induced reduction in coronary flow in Langendorff perfused Wistar rat heart assessed as increase in coronary flow at 300 uM after 20 mins relative to control; assay type: functional; design: scale not given: the % may be the effect or the level left
# Method in brief: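 Langendorff-perfused hearts were equilibrated for 20 min. Coronary spasm was induced with angiotensin II 0.1 µM, kept in the perfusate throughout. Compound (300 µM) or vehicle was then added to the perfusate for 20 min. Coronary flow was expressed as % of the mean of three basal readings. Hearts from 6-9 animals/group; mean ± SE.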
# HSMC [5] = test: Induction of membrane hyperpolarization in HSMC measured every 2.5 mins for 40 mins by DiBac4(3) dye based spectrofluorometric method; assay type: functional, cell-based; details: Homo sapiens
# Method in brief: (§1)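 Human aortic smooth muscle cells were grown in Medium 231 with SMGS at 37 °C, 5% CO2, and seeded at 72×10^3/well on gelatin 24 h before use. Cells were loaded 1 h with DiBac4(3) 2.5 µM in HEPES buffer, pH 7.4, at room temperature. Fluorescence (ex 488/em 520 nm) was read every 2.5 min for 40 min. (Ft-F0)/F0 was calculated, and AUC expressed as % of the NS1619 10 µM response. Six experiments ×6 replicates.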
# [6] = Induction of membrane hyperpolarization in HSMC at 1 mM measured every 2.5 mins for 40 mins by DiBac4(3) dye based spectrofluorometric method relative to NS1619; assay type: functional, Homo sapiens; method in brief: as §1
# [7] = Drug metabolism in HSMC assessed as H2S release at 1 mM by WSP1 dye based spectrofluorometric method; assay type: ADME, cell-based; details: human, 1000 µM, TDE = time-dependent effect
# Method in brief: (§2)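 Human aortic smooth muscle cells were seeded on gelatin-coated slides (30000/well). After 24 h they were loaded with WSP-1 (100 µM) for 30 min, and the supernatant was replaced by compound in HEPES standard buffer (pH 7.4). Fluorescence (λ 465-515 nm) was followed for 1 h and expressed as fluorescence index. Reference donor was used at 300 µM. Data are mean ± SE.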
# HSMC [8] = test: Induction of intracellular cGMP level in HSMC at 300 uM after 20 mins by ELISA; assay type: functional, cell-based; details: Homo sapiens
# [9] = Induction of intracellular cGMP level in sodium nitroprusside pretreated HSMC at 300 uM after 20 mins by ELISA (reference value: 0.446 +/- 0.005 pmol/ml); assay type: functional, Homo sapiens
# [10] = Drug metabolism in HSMC assessed as H2S release by measuring increase in fluorescence intensity at 1 mM after 1 hr by WSP1 dye based spectrofluorometric method relative to DADS; assay type: ADME, cell-based; details: human, 1000 µM; method in brief: as §2
# [11] = Cytotoxicity in HSMC assessed as cell damage at 300 uM by propidium iodide staining based fluorescence microscopic method; details: human
# Method in brief: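 WSP-1-loaded human aortic smooth muscle cells were incubated with compound for 1 h. Cells were then washed, fixed in Bouin solution for 10 min, and washed twice. Nuclei were stained with propidium iodide, and slides were examined by fluorescence microscopy.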
# HSMC [12] = test: Induction of membrane hyperpolarization in HSMC at 10 uM measured every 2.5 mins for 40 mins by DiBac4(3) dye based spectrofluorometric method; assay type: functional, cell-based; details: Homo sapiens; method in brief: as §1
structure (smiles),measurement,setting,value
Oc1ccc(C(=S)NCc2ccccc2)cc1,Emax at 1000 µM,Thoracic aorta [1],88.2%
same,IC50,Thoracic aorta [2],347 µM
C=CCSSCC=C [DIALLYLDISULFIDE],Emax at 1000 µM,Thoracic aorta [1],41.7%
same,Drug metabolism,[3],Metabolite_Detected
same,Drug metabolism,[4],Metabolite_Detected
same,Activity,Rattus norvegicus,39%
COc1ccc(C(=N)SCc2ccccc2)cc1,Emax at 1000 µM,Thoracic aorta [1],89.9%
same,IC50,Thoracic aorta [2],257 µM
same,Activity,Heart,<=165%
same,Activity,HSMC [5],Dose-dependent effect
same,Activity,[6],149%
same,Drug metabolism,[7],Tde
same,Drug metabolism,[4],Metabolite_Detected
same,Activity,HSMC [8],inactive
same,Activity,[9],0.489 pmol/mL
same,Activity,Rattus norvegicus,36%
S=C(NCc1ccccc1)c1ccccc1,Emax at 1000 µM,Thoracic aorta [1],92.7%
same,IC50,Thoracic aorta [2],162 µM
N=C(SCc1ccccc1)c1ccc(O)cc1,Emax at 1000 µM,Thoracic aorta [1],82.1%
same,IC50,Thoracic aorta [2],490 µM
S=C(NCc1ccccc1)c1cccs1,Emax at 1000 µM,Thoracic aorta [1],91.7%
same,IC50,Thoracic aorta [2],240 µM
N=C(SCc1ccccc1)c1cccs1,Emax at 1000 µM,Thoracic aorta [1],89.9%
same,IC50,Thoracic aorta [2],263 µM
N=C(SCc1ccccc1)c1ccccc1,Emax at 1000 µM,Thoracic aorta [1],86.5%
same,IC50,Thoracic aorta [2],427 µM
N=C(Sc1ccccc1)c1cccs1,Emax at 1000 µM,Thoracic aorta [1],99.7%
same,IC50,Thoracic aorta [2],631 µM
same,Activity,Heart,inactive
same,Activity,HSMC [5],Dose-dependent effect
same,Activity,[6],36%
same,Drug metabolism,[7],Tde
same,fold change (FC),[10],50
same,Activity,[11],Toxic
same,Activity,HSMC [8],inactive
same,Activity,[9],0.667 pmol/mL
same,Activity,Rattus norvegicus,inactive
COc1ccc(C(=S)NCc2ccccc2)cc1,Emax at 1000 µM,Thoracic aorta [1],96.8%
same,IC50,Thoracic aorta [2],129 µM
N=C(SCc1ccc2ccccc2c1)c1cccs1,Emax at 1000 µM,Thoracic aorta [1],20.4%
O=c1[nH]c2cc(C(F)(F)F)ccc2n1-c1cc(C(F)(F)F)ccc1O,Activity,HSMC [12],Active

# Reference: ChEMBL document CHEMBL4028854, “Iminothioethers as Hydrogen Sulfide Donors: From the Gasotransmitter Release to the Vascular Effects” (J Med Chem, 2017)
